Here are results for five molecules from paper PMC2886590 (Journal of molecular biology, 2010).

For one data set, the system named is MEIS1 promoter. In words: ChIP: MLL occupancy at MEIS1. Conditions: HA-tagged full-length MLL, 293T cells. The class given is cell-based. A digest of the protocol: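 293T cells were transfected with HA-tagged full-length MLL, wild type or point mutant, for two days. ChIP was then run with the indicated antibodies. Quantitative PCR was done on ChIP-bound and input DNA at the MEIS1 promoter, with a MEIS1 3' genomic region for comparison.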

Data set [1] deals with histone H3 tail (H3K4me3). The data set is classed as binding. Conditions: mutant PHD3; pull-down, microarray and NMR. A digest of the protocol:
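GST-fused MLL PHD3 (residues 1565-1627), wild type or mutant, was expressed in E. coli BL21(DE3) pLysS and purified on glutathione resin. It was incubated with C-terminally biotinylated histone H3 tail peptides (residues 1-21) on streptavidin beads in 50 mM Tris pH 7.5, 150 mM NaCl, 0.05% NP-40. Beads were washed five times, and bound protein was detected by anti-GST western blot. GST-PHD3 without peptide served as control.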

A further data set has as its system H3K4me3 peptide. Description: NMR titration of PHD3 mutants with H3K4me3 peptide. The data set is classed as binding. Conditions: data not shown; for H3K4me3 binding of mutant (1H,15N HSQC): 0.2 mM 15N-labeled mutant PHD3, H3K4me3 12-mer peptide; for changes in 1H,15N HSQC spectra induced by H3K4me3 peptide: 0.2 mM 15N-labeled mutant PHD3. In a few lines: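 PHD3 finger (residues 1565-1627, wild type or mutant) was expressed as a GST fusion in E. coli BL21(DE3) pLysS grown in 15NH4Cl minimal medium. It was affinity-purified, GST-cleaved, size-exclusion purified and held in 25 mM d11-Tris pH 6.8, 150 mM KCl, 10 mM deuterated DTT and 7% 2H2O. 12-mer histone tail peptides were added stepwise to 0.2 mM protein, and normalized chemical shift changes were tracked in 1H,15N HSQC spectra.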

Data set [2] is described as follows: MLL protein levels by western blot. Conditions: 293T cells, Fig. 3B. The data set is classed as cell-based. (In general: A western blot detects proteins with antibodies after separation by electrophoresis.)

B1: F1568A: MLL PHD3 point mutant (GST-PHD3 in vitro; engineered into full-length MLL in cells) (protein)
chain: KGNACPLCDKCYDDDDYESKMMQCGKCDRWVHSKCENLSDEMYEILSNLPESVAYTCVNCTER
modifications: left off: GST, end not stated, kept
As for B1, the “MEIS1 occupancy” value in the data set with MEIS1 promoter is reported as “also occupied the MEIS1 promoter”.

B2: M1585A: "loss-of-function" MLL PHD3 point mutant (PHD3 in vitro; full-length MLL in cells) (protein)
chain: KGNFCPLCDKCYDDDDYESKAMQCGKCDRWVHSKCENLSDEMYEILSNLPESVAYTCVNCTER
modifications: left off: GST, end not stated, kept
For the molecule B2, the “MEIS1 occupancy” value with MEIS1 promoter is “also occupied the MEIS1 promoter”. Also, the “ability to recognize H3K4me3” value in data set [1] is given as “more severely compromised”. In addition, in the data set on H3K4me3 peptide, the “H3K4me3 binding of mutant (1H,15N HSQC)” value is “binding was essentially abolished” and the “changes in 1H,15N HSQC spectra induced by H3K4me3 peptide” value is “small to negligible changes”.

B3: Y1576A: MLL PHD3 finger point mutant, tested in vitro only (protein)
chain: KGNFCPLCDKCADDDDYESKMMQCGKCDRWVHSKCENLSDEMYEILSNLPESVAYTCVNCTER
modifications: left off: GST, end not stated, kept
Take B3: in data set [1], the “ability to recognize H3K4me3” value is given as “more severely compromised”. In the data set with H3K4me3 peptide, the “H3K4me3 binding of mutant (1H,15N HSQC)” value is “binding was essentially abolished” and the “changes in 1H,15N HSQC spectra induced by H3K4me3 peptide” value is on record as “small to negligible changes”.

B4: W1594A: "loss-of-structure" MLL PHD3 point mutant (PHD3 in vitro; full-length MLL in cells) (protein)
chain: KGNFCPLCDKCYDDDDYESKMMQCGKCDRAVHSKCENLSDEMYEILSNLPESVAYTCVNCTER
modifications: left off: GST, end not stated, kept
As to B4, the “ability to recognize H3K4me3” value in data set [1] was “more severely compromised”. The “protein stability in vivo” value in data set [2] was “reduced stability in vivo”.

B5: D1592A: MLL PHD3 point mutant, acidic residue replaced with Ala (PHD3 in vitro; full-length MLL in cells) (protein)
chain: KGNFCPLCDKCYDDDDYESKMMQCGKCARWVHSKCENLSDEMYEILSNLPESVAYTCVNCTER
modifications: left off: GST, end not stated, kept
For B5, the “MEIS1 occupancy” value in the data set on MEIS1 promoter is on record as “also occupied the MEIS1 promoter”.
